Columns and labels:
[1] = Inhibition of cell growth of human HPDE cells at 25 uM measured after 72 hrs by CCK8 assay relative to control; assay type: toxicity, cell-based
In short: (§1)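 Single 25 μM exposure, read by CCK-8, n = 3, relative to control. Seeding was 3×10^3/well for MiaPaCa2, 7×10^3/well for BxPC3 (in RPMI-1640/10% FBS) and 1×10^4/well for HPDE (in KSFM with rEGF/BPE). After 24 h attachment, cells were exposed for 72 h. CCK-8 was then incubated for 1 h, and A450 minus A650 was compared with 0.5% DMSO.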

MIA PaCa-2 [2] = experiment: Inhibition of cell growth of human MIA PaCa-2 cells measured after 72 hrs by MTT assay; assay type: functional
In short: (§2)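 MTT read-out. Cancer lines were grown in DMEM with 10% FBS, glutamine and antibiotics. MCF10A was grown in DMEM:F12 with 5% horse serum, EGF, hydrocortisone, cholera toxin and insulin. Cells were plated in duplicate at 2500–4000/well, and drug was added 24 h later. After 72 h, absorbance was read at 540 nm. Single-point lines used 25 μM. GI50 is 50% growth inhibition versus untreated control. n = 3.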

A2780 = experiment: Inhibition of cell growth of human A2780 cells measured after 72 hrs by MTT assay; assay type: functional; in short: as §2
BE(2)-C = experiment: Inhibition of cell growth of human BE2C cells measured after 72 hrs by MTT assay; assay type: functional; in short: as §2
HT-29 = experiment: Inhibition of cell growth of human HT-29 cells measured after 72 hrs by MTT assay; assay type: functional; in short: as §2
MCF7 = experiment: Inhibition of cell growth of human MCF7 cells measured after 72 hrs by MTT assay; assay type: functional; in short: as §2
[3] = Inhibition of cell growth of human SJG2 cells measured after 72 hrs by MTT assay; assay type: functional; conditions: SJ-G2; in short: as §2
[4] = Inhibition of cell growth of human MCF-10A cells measured after 72 hrs by MTT assay; assay type: toxicity, cell-based; in short: as §2
DU-145 = experiment: Inhibition of cell growth of human DU-145 cells measured after 72 hrs by MTT assay; assay type: functional; in short: as §2
NCI-H460 = experiment: Inhibition of cell growth of human NCI-H460 cells measured after 72 hrs by MTT assay; assay type: functional; in short: as §2
BXPC-3 [5] = experiment: Inhibition of cell growth of human BXPC-3 cells at 25 uM measured after 72 hrs by CCK8 assay relative to control; assay type: functional; in short: as §1
U-87 MG = experiment: Inhibition of cell growth of human U87 cells measured after 72 hrs by MTT assay; assay type: functional, U-87MG ATCC; in short: as §2
A-431 = experiment: Inhibition of cell growth of human A-431 cells measured after 72 hrs by MTT assay; assay type: functional; in short: as §2
MIA PaCa-2 [6] = experiment: Inhibition of cell growth of human MIA PaCa-2 cells at 25 uM measured after 72 hrs by CCK8 assay relative to control; assay type: functional; in short: as §1
[7] = Inhibition of cell growth of human pancreatic cancer cells measured after 72 hrs by CCK8 assay; assay type: functional
In short: (§3)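 CCK-8 viability in human pancreatic cancer lines. Compounds were added over 100–0.05 μM 24 h after seeding, alongside a 0.5% DMSO vehicle. After 72 h, CCK-8 was incubated for 1 h at 37 °C. A450 minus A650 was expressed as % of vehicle. IC50 was taken from the dose-response curve. Seeding was 3×10^3/well for MiaPaCa2 and 7×10^3/well for BxPC3 and CFPAC-1. n = 3.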

PANC-1 = experiment: Inhibition of cell growth of human PANC-1 cells measured after 72 hrs by CCK8 assay; assay type: functional
ASPC1 = experiment: Inhibition of cell growth of human ASPC1 cells measured after 72 hrs by CCK8 assay; assay type: functional
Capan-2 = experiment: Inhibition of cell growth of human Capan-2 cells measured after 72 hrs by CCK8 assay; assay type: functional
HPAC = experiment: Inhibition of cell growth of human HPAC cells measured after 72 hrs by CCK8 assay; assay type: functional
BXPC-3 [8] = experiment: Inhibition of cell growth of human BXPC-3 cells measured after 72 hrs by CCK8 assay; assay type: functional; in short: as §3
MIA PaCa-2 [9] = experiment: Inhibition of cell growth of human MIA PaCa-2 cells measured after 72 hrs by CCK8 assay; assay type: functional; in short: as §3

COc1cccc(-c2cn(CCCN3CCN(S(=O)(=O)c4ccc(C)cc4)CC3)nn2)c1
inhibition at 72 h, 25 µM [1]: 45% | GI50 (MIA PaCa-2 [2]): > 50 µM | GI50 (A2780): 29 µM | GI50 (BE(2)-C): > 50 µM | GI50 (HT-29): 22 µM | GI50 (MCF7): 33 µM | GI50 [3]: > 50 µM | GI50 at 72 h [4]: > 50 µM | GI50 (DU-145): > 50 µM | GI50 (NCI-H460): > 50 µM | inhibition at 25 µM (BXPC-3 [5]): < 10% | GI50 (U-87 MG): > 50 µM | GI50 (A-431): > 50 µM | inhibition at 25 µM (MIA PaCa-2 [6]): < 10%

CC(C)(C)c1ccc(-c2cn(CCCNCCNS(=O)(=O)c3cc(C(F)(F)F)cc(C(F)(F)F)c3)nn2)cc1
GI50 [7]: 1100 nM

CCc1ccc(-c2cn(CCCN3CCN(S(=O)(=O)c4ccc(C(F)(F)F)cc4)CC3)nn2)cc1
GI50 (PANC-1): 6.1 µM | GI50 (ASPC1): 8 µM | GI50 (Capan-2): 6.1 µM | GI50 (HPAC): 5.8 µM | GI50 (BXPC-3 [8]): 3.7 µM

COc1cccc(-c2cn(CCCN3CCN(S(=O)(=O)c4ccc([N+](=O)[O-])cc4)CC3)nn2)c1
inhibition at 72 h, 25 µM [1]: 46.5% | GI50 (MIA PaCa-2 [2]): > 50 µM | GI50 (A2780): 27 µM | GI50 (BE(2)-C): > 50 µM | GI50 (HT-29): 41 µM | GI50 (MCF7): > 50 µM | GI50 [3]: > 50 µM | GI50 at 72 h [4]: > 50 µM | GI50 (DU-145): > 50 µM | GI50 (NCI-H460): > 50 µM | inhibition at 25 µM (BXPC-3 [5]): 21.1% | GI50 (U-87 MG): > 50 µM | GI50 (A-431): > 50 µM | inhibition at 25 µM (MIA PaCa-2 [6]): < 10%

O=S(=O)(NCCCNCc1ccc(Cl)cc1)c1cc(C(F)(F)F)cc(C(F)(F)F)c1
GI50 [7]: 1600 nM

Cc1ccc(-c2cn(CCCN3CCN(S(=O)(=O)c4ccc(C(F)(F)F)cc4)CC3)nn2)cc1
GI50 (PANC-1): 6.1 µM | GI50 (ASPC1): 7.3 µM | GI50 (Capan-2): 5 µM | GI50 (HPAC): 5 µM | GI50 (BXPC-3 [8]): 4 µM

COc1cccc(-c2cn(CCCN3CCN(S(=O)(=O)c4ccc(NC(C)=O)cc4)CC3)nn2)c1
GI50 (MIA PaCa-2 [9]): ~50 µM

COc1cccc(-c2cn(CCCN3CCN(S(=O)(=O)c4ccccc4)CC3)nn2)c1
inhibition at 72 h, 25 µM [1]: 15.8% | GI50 (MIA PaCa-2 [2]): > 50 µM | GI50 (A2780): 40 µM | GI50 (BE(2)-C): > 50 µM | GI50 (HT-29): 28 µM | GI50 (MCF7): 35 µM | GI50 [3]: 42 µM | GI50 at 72 h [4]: > 50 µM | GI50 (DU-145): > 50 µM | GI50 (NCI-H460): > 50 µM | inhibition at 25 µM (BXPC-3 [5]): < 10% | GI50 (U-87 MG): > 50 µM | GI50 (A-431): > 50 µM | inhibition at 25 µM (MIA PaCa-2 [6]): < 10%
